Screening results (PubChem)
Only a selection was taken, and hits are over-represented in it overall.
T cruzi growth-1: T. cruzi intracellular proliferation inhibitors, primary screen, cell-based, beta-gal Tulahuen parasites, NIH3T3 host, luminescence. T. cruzi beta-gal in NIH3T3, GalScreen luminescence, 90 h. inhibition, % at 8.34 µM. 77,000 compounds, 5.9% hits;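 active = mean inhibition above about 93%, with at least 55% of replicates each passing it, limit read from the data, passing the limit was not always enough; inconclusive = only one of those two conditions holds; inactive = neither condition holds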
GASC1 inh: inhibitors of GASC-1 (KDM4C) histone demethylase, primary screen, biochemical, single concentration HTS. Lysine-specific demethylase 4C (Homo sapiens), Q9H3R0. GST-KDM4C 2-372, H3K9me3 peptide, LANCE TR-FRET. inhibition, % at 12.5 µM. 96,000 compounds, 0.15% hits. AID 720574, 2013;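 active = mean replicate inhibition above about 25%, with at least 55% of replicates also reaching it, limit read from the data, passing the limit was not always enough; inconclusive = only one of those two conditions met; inactive = neither condition met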
Target sequence (Q9H3R0 2-372 limits assumed): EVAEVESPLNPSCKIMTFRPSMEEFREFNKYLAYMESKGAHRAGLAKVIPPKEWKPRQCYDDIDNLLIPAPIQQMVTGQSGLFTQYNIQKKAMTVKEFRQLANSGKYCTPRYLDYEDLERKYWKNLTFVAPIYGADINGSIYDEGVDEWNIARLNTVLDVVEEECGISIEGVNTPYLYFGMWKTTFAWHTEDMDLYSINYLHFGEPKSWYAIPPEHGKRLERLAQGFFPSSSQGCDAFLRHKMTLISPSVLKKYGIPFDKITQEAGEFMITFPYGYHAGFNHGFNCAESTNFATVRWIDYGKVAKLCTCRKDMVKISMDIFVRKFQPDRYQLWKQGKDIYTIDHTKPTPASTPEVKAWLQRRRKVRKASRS
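System – N-terminal GST-fused human GASC-1 (KDM4C) fragment, residues 2-372 · Input – enzyme final amount 10 nM · Technique – LANCE TR-FRET, Eu antibody, ULight-streptavidin, EDTA, ex 340 nm, em 618/671 nm · Medium – HEPES buffer, pH 7.5, plus ascorbate · Incubation – enzyme reaction 30 min, then detection 60 min, both room temperature · Reagent – H3K9me3 peptide with Fe(II)/2OG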
IDH1 R132H inh: inhibitors of IDH1 R132H reductase, primary screen, biochemical, plate reader, single point; Isocitrate dehydrogenase [NADP] cytoplasmic (Homo sapiens), O75874; diaphorase/resazurin fluorescence, 60 min; inhibition, % at 10 µM; 70,000 compounds, 0.18% hits; in the data active = inhibition above about 34%; inconclusive = no clear call, values can overlap the other calls; inactive = below about 11%;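 also: 0% = DMSO and 100% = no enzyme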
T cruzi growth-2: T. cruzi intracellular proliferation inhibitors, confirmation, cell-based, NIH3T3 host, beta-gal parasite, luminescence, cherry-pick | shares compounds with T cruzi growth-1 | T. cruzi beta-gal in NIH3T3, GalScreen luminescence, 90 h | inhibition, % at 8.35 µM | 5,600 compounds, 72% hits | AID 651739, 2012;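 active = mean replicate inhibition above about 95% and at least 55% of replicates individually reaching it, limit read from the data; inconclusive = only one of the two criteria is met; inactive = neither criterion is met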
T cruzi growth-3: inhibitors of intracellular T. cruzi replication, confirmation, NIH3T3 host cells, beta-gal parasites, cherry-pick, set 2; T. cruzi beta-gal in NIH3T3, GalScreen luminescence, 90 h; inhibition, % at 2.09 µM; 5,600 compounds, 21% hits; shares compounds with T cruzi growth-1;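 active = mean inhibition above about 95%, with at least 55% of replicates also reaching it, limit read from the data; inconclusive = meets just one of the two conditions; inactive = meets neither condition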;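 also: plate controls were neutral control median for no effect and positive control median for full effect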
3T3 cytotox: cytotoxicity in mouse NIH/3T3 fibroblasts, confirmation, cytotoxicity control for T. cruzi proliferation inhibitor project, cell-based, cherry-pick, single point; NIH/3T3 viability, CellTiter-Glo ATP luminescence, 90 h; shares compounds with T cruzi growth-1; cytotoxicity (signal decrease), % at 8.35 µM; 5,600 compounds, 14% hits; AID 651742, 2012;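 active = mean signal decrease across replicates above about 35% based on untreated-well scatter, with enough replicates individually passing, limit read from the data; inconclusive = no rule stated though some were filed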;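 also: 0% = median of neutral control wells and 100% = median of positive control wells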
NIH3T3 tox 2: NIH/3T3 fibroblast cytotoxicity, confirmation, cytotoxicity control, cell-based, cherry-pick, single point, set 2 | NIH/3T3 viability, CellTiter-Glo ATP luminescence, 90 h | 5,600 compounds, 56% hits | inhibition, % at 24.9 µM | shares compounds with T cruzi growth-1 | AID 651744, 2012;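 active = mean loss of cell viability signal at or above a set limit, and enough replicates individually reaching it; inconclusive = meets only the mean limit or only the replicate share; inactive = meets neither condition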;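 also: 0% = median of neutral control wells and 100% = median of positive control wells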
* = called active by the depositor; ? = inconclusive; . = not tested or not shown.

SMILES	T cruzi growth-1	GASC1 inh	IDH1 R132H inh	T cruzi growth-2	T cruzi growth-3	3T3 cytotox	NIH3T3 tox 2
O=C(Nc1ccccc1)N1CCCCN2[C@H](CO)[C@@H](c3ccc(C#Cc4ccccc4)cc3)[C@H]2C1	60	21	.	.	.	.	.
C[C@H]1CN([C@@H](C)CO)C(=O)c2cccc(NC(=O)CCCCCC(=O)Nc3ccccc3N)c2O[C@@H]1CN(C)Cc1ccc(-c2ccccc2)cc1	.	13	3	.	.	.	.
COc1ccc(-c2cnc3c(c2)C(=O)N([C@H](C)CO)C[C@@H](C)[C@H](CN(C)C(=O)C2CC2)O3)cc1	-242	0	.	.	.	.	.
CN1c2ccc(-c3ccc(F)cc3)cc2[C@H]2[C@H](CCN2C(=O)Cc2cccnc2)[C@@H]1CO	107*	1	.	110*	104*	-26	5
O=S(=O)(c1ccccc1F)N1CCCCN2[C@H](CO)[C@@H](c3ccc(-c4cccnc4)cc3)[C@@H]2C1	94	1	.	.	.	.	.
N#C[C@@H]1[C@@H](c2ccc(C#Cc3ccccc3F)cc2)[C@@H](CO)N1C(=O)C1CCCCC1	102*	1	.	109*	70	-9	80*
CN(C)CC#Cc1ccc([C@@H]2[C@H]3CN(C(=O)Nc4ccc(F)cc4)CCCCN3[C@H]2CO)cc1	21	0	.	.	.	.	.
C[C@@H]1CN([C@@H](C)CO)C(=O)Cc2cc(N(C)C)ccc2O[C@H]1CN(C)Cc1ccc(C(=O)Nc2ccccc2N)cc1	96*	0	0	106*	?	41*	82*
C[C@H](CO)N1C[C@H](C)[C@@H](CN(C)CC2CC2)Oc2cc(-c3cncnc3)ccc2S1(=O)=O	103	0	1	.	.	.	.
O=C(NCC[C@@H]1CC[C@H](NS(=O)(=O)c2ccccc2F)[C@@H](CO)O1)c1ccc(F)cc1	104*	0	0	39	-2	3	1
Cc1ccc(-c2nc3ncccc3o2)cc1NC(=O)COc1cc(Cl)c(Cl)cc1Cl	.	.	1	.	.	.	.
COc1ccccc1C#Cc1cnc2c(c1)C(=O)N([C@@H](C)CO)C[C@@H](C)[C@@H](CN(C)C)O2	-2	-1	0	.	.	.	.
C[C@H]1CN([C@@H](C)CO)C(=O)Cc2cc(NC(=O)CCC(F)(F)F)ccc2O[C@H]1CN(C)S(=O)(=O)c1ccccc1	28	0	1	.	.	.	.
O=C(C1CCCC1)N1CCCCN2[C@@H](CO)[C@@H](c3ccc(-c4ccncc4)cc3)[C@@H]2C1	49	.	.	.	.	.	.
O=C(NCc1ccccn1)[C@@H]1[C@@H](CO)[C@@H]2Cn3c(cccc3=O)[C@H]1N2CC1CCCC1	.	0	.	.	.	.	.
CC(=O)N(C)C[C@H]1Oc2ncc(C#Cc3ccccn3)cc2C(=O)N([C@H](C)CO)C[C@H]1C	60	2	5	.	.	.	.
C[C@@H]1CN([C@H](C)CO)C(=O)c2cc(/C=C/c3ccccc3)cnc2O[C@@H]1CN(C)Cc1ccc2c(c1)OCO2	86*	14	0	109*	67	21	102*
C[C@H]1CN([C@@H](C)CO)C(=O)Cc2cc(NC(=O)Nc3ccccc3)ccc2O[C@@H]1CN(C)Cc1ccc2c(c1)OCO2	48	3	-1	.	.	.	.
COc1ccc(NC(=O)N[C@H]2CC[C@@H](CCn3cc(-c4ccccc4)nn3)O[C@H]2CO)cc1	-11	-2	0	.	.	.	.
CO[C@@H](CN(C)S(=O)(=O)c1ccc(Cl)cc1)[C@@H](C)CN([C@H](C)CO)S(=O)(=O)c1cccc(Cl)c1	?	-3	-1	92	56	54*	79*
O=C(C[C@H]1CC[C@H]2[C@@H](COC[C@H](O)CN2Cc2ccc(Oc3ccccc3)cc2)O1)N1CCc2ccccc2C1	43	.	.	.	.	.	.
CC(C)NC(=O)N(C)C[C@H]1Oc2ncc(C#CC3CCCC3)cc2C(=O)N([C@@H](C)CO)C[C@@H]1C	69	-1	.	.	.	.	.
C[C@H]1CN([C@@H](C)CO)C(=O)c2cc(/C=C/c3ccccc3)cnc2O[C@@H]1CN(C)S(=O)(=O)c1ccccc1	127*	-2	.	106*	67	5	?
N#C[C@@H]1[C@@H](c2ccc(-c3cccc(F)c3)cc2)[C@@H](CO)N1C(=O)NC1CCCCC1	.	3	.	.	.	.	.
CCCC#Cc1cnc2c(c1)C(=O)N([C@H](C)CO)C[C@@H](C)[C@H](CN(C)S(=O)(=O)c1cccc(OC)c1)O2	78	-1	-28	.	.	.	.
SMILES	T cruzi growth-1	GASC1 inh	IDH1 R132H inh	T cruzi growth-2	T cruzi growth-3	3T3 cytotox	NIH3T3 tox 2
N#Cc1ccc(-c2ccc([C@H]3[C@H]4CN(S(=O)(=O)c5ccccc5)CCCCN4[C@H]3CO)cc2)cc1	114*	-2	.	107*	76	22	24
Cc1c(Br)ccc(NC(=O)CSc2nnnn2-c2ccccc2)c1C	.	.	0	.	.	.	.
C[C@@H]1CN([C@H](C)CO)S(=O)(=O)c2ccc(C3=CCCC3)cc2O[C@@H]1CN(C)Cc1cccnc1	74	1	0	.	.	.	.
C[C@@H]1CN([C@@H](C)CO)C(=O)c2cccc(NS(=O)(=O)c3ccc(Cl)cc3)c2O[C@H]1CN(C)C(=O)Nc1ccccc1	43	1	4	.	.	.	.
O=C(C1CCCCC1)N1C[C@@H]2[C@H](c3ccccc31)[C@H](CO)N2Cc1ccccc1Cl	105*	0	.	99*	15	21	-11
CCCC#Cc1ccc2c(c1)O[C@H](CN(C)Cc1cncnc1)[C@@H](C)CN([C@@H](C)CO)S2(=O)=O	?	39*	24	107*	101*	?	99*
C[C@@H]1CN([C@@H](C)CO)C(=O)Cc2cc(NS(=O)(=O)c3cn(C)cn3)ccc2O[C@@H]1CN(C)C(=O)Nc1cccc2ccccc12	27	1	-2	.	.	.	.
CN1c2ccc(C3=CCCCC3)cc2[C@@H]2[C@@H](CCN2C(=O)C2CC2)[C@H]1CO	.	1	.	.	.	.	.
C[C@@H]1CCCCO[C@@H](CN(C)Cc2ccc3c(c2)OCO3)[C@@H](C)CN([C@H](C)CO)C(=O)c2cc(NC(=O)Nc3ccccc3)ccc2O1	?	-1	.	112*	79	20	18
